From PubChem BioAssay
Hck Nef HTS – blocks Nef-activated human Hck kinase. Recombinant Hck-YEEI plus Nef, Z-Lyte FRET kinase assay. inhibition, % at 20 µM. 0.68% of 220,000 active;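 active means Hck-Nef kinase inhibition above about 50%, limit read from the data; inactive means inhibition below that limit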
p47phox inh – p47phox (human) inhibition; inhibition, % at 24.7 µM; AID 1274; 0.53% of 220,000 active; p47phox/p22phox peptide binding, fluorescence polarization, 2 h; P14598
Diaph act CS – counter-screen for diaphorase-based assays: diaphorase activators and chemical reducers. Diaphorase/resazurin coupled assay, resorufin fluorescence, 16 min; hits give high values; 1 = vehicle wells, 0 = NADH-free wells. activation factor at 20 µM. 0.005% of 190,000 active. AID 1229;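 active means diaphorase activity raised at least twofold by the compound at 20 µM; inactive means activation factor below 2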
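Material: Purified diaphorase enzyme from Clostridium kluyveri | Buffer or medium: 50 mM HEPES pH 7.4 with 4.542 mM MgCl2, 0.005% Tween 20 | Times: 16 min enzyme reaction, ambient temperature | Signal: Red resorufin fluorescence at 544/590 nm excitation/emission | Measure: Increased resorufin signal from activators or reducing compounds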
14-3-3 Bad inh – disrupts binding of bovine 14-3-3 zeta to phospho-Bad peptide; P63103; TR-FRET 14-3-3zeta/Dy647-pBad peptide displacement, 1 h; inhibition, % at 21.7 µM; 0.71% of 220,000 active;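 active means inhibition above about 70%, limit read from the data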
Target sequence (P63103 whole entry, looked up): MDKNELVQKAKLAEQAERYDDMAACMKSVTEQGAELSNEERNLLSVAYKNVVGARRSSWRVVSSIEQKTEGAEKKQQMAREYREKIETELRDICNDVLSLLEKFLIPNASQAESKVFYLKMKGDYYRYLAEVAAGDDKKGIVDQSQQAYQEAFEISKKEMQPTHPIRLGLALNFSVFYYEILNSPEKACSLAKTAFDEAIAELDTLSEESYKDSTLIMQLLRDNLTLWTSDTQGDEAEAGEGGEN
eIF4E-4G inh – inhibitors of eIF4E and eIF4G interaction in translation initiation; P63073+Q04637; 0.37% of 220,000 active; TR-FRET eIF4E-eIF4GI(517-606) binding, 2 h; AID 782; inhibition, % at 21.7 µM
Hits are given with their value; n = inactive; x = no result given; + = active, no number; ! = repeats disagree; [ ] = another dose, or the depositor's remark. Most compounds without a hit are left out; they make up all but 2% or so of the library.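 How the source made its calls, unless noted: active means inhibition above about 30% (limit read from the data); inactive means the rest.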

SMILES	Hck Nef HTS	p47phox inh	Diaph act CS	14-3-3 Bad inh	eIF4E-4G inh
CCC(CC)NC(=O)Nc1ccc(C)cc1	n	n	x	n	n
CCc1cccc(NC(=O)c2cc(OC)c(OC)c(OC)c2)c1	n	n	n	n	n
Cc1cc(C)nc(NS(=O)(=O)c2ccc(Br)cc2)n1	n	n	n	85	n
Cc1cc(/C(N)=N/OC(=O)c2ccc(Cl)cc2)no1	n	n	x	70	n
COc1ccc(N(C(=O)Cc2cccs2)C(C(=O)NC2CCCCC2)c2cccn2C)cc1 (configuration not stated)	n	n	n	90	n
COC(=O)c1sc(-c2cccs2)cc1NC(=O)/C=C/C(=O)O	n	n	x	n	n
Cc1nnsc1-c1c(C(=O)N2CCOCC2)c(C)nn1-c1ccc(Cl)cc1	n	n	x	n	n
Cc1cc(C)nc(Nc2ncc(O)n2-c2ccccc2)n1	n	n	n	n	n
COc1ccc(/C=N/N2C(=N)SCC2=O)cc1	n	n	x	n	n
O=C(NCCN1CCOCC1)c1csc2c1CCCC2	n	71	n	n	n
COc1ccc(C(=O)Oc2ccc(=O)n(-c3ccccc3)n2)cc1	n	n	n	72	n
O=C1CC(c2ccccc2Cl)c2c(sc3c(=O)[nH]c(CCl)nc23)N1 (configuration not stated)	n	n	x	n	n
Cc1cc(NC(=O)CCCn2ccc([N+](=O)[O-])n2)n(Cc2ccc(F)cc2)n1	n	n	n	n	n
COc1ccccc1CNc1nc(-c2cc(C)n(C)c2C)cs1	67	46	n	96	47
CC[n+]1cc(-c2ccccc2)nc(N2CCOCC2)n1	n	39	n	82[fluorescence artefact?]	n
CCCc1cc(-c2[nH]ncc2-c2ccc3c(c2)OCCCO3)c(O)cc1OC	n	n	n	n	n
N/C(=N\N=C\c1cccs1)SC1CC(=O)N(c2cccc([N+](=O)[O-])c2)C1=O (configuration not stated)	n	n	n	82	n
COc1ccc(/C=C2\C(=O)NC(=S)N2C(=O)c2ccc(F)cc2)cc1	n	n	n	89[fluorescence artefact?]	n
Cc1cc(NC(=O)c2ccc(S(=O)(=O)N3CCOCC3)cc2)no1	n	n	n	n	n
CCN(CC(=O)Nc1cc(Cl)ccc1OC)CC(=O)NC1CCS(=O)(=O)C1 (configuration not stated)	n	n	x	74	n
COc1cc(/C=C2/SC(=O)NC2=O)ccc1Oc1ccc([N+](=O)[O-])cc1[N+](=O)[O-]	52	n	x	n	n
CC1CCN(CCCCOc2ccccc2[N+](=O)[O-])CC1	n	n	n	85	n
COCCNc1cc(C)c(C#N)c2nc3ccccc3n12	70.4	n	n	n	n
O=C(c1cnn(C(=O)c2ccc(O)cc2)c1)c1ccccc1O	n	n	n	n	n
Cc1cc2ccccn2c1C(=O)c1ccc(N/N=C/c2ccc(C(=O)O)cc2)c([N+](=O)[O-])c1	n	n	x	73	54
SMILES	Hck Nef HTS	p47phox inh	Diaph act CS	14-3-3 Bad inh	eIF4E-4G inh
c1ccc(Cn2nnnc2C(c2cccs2)N2CCSCC2)cc1 (configuration not stated)	n	n	n	n	n
CN1CCN(S(=O)(=O)c2ccc(N3CCN(C(c4ccccc4)c4ccccc4)CC3)nc2)CC1	n	n	n	n	n
COc1cc2c(cc1OC)/C(=C/C(=O)N1CCOCC1)NC(C)(C)C2	n	n	n	n	n
Fc1ccc(COc2ccc(Br)cc2CNCc2ccncc2)cc1	n	n	n	84	n
O=C(NCc1ccco1)c1c2c(nc3ccccc13)CCC2	n	n	n	x	x
O=C1/C(=C/c2ccc([N+](=O)[O-])cc2)C=C(c2ccccc2)N1c1ccccc1	n	n	n	n	n
Cc1cc(C)nc(NS(=O)(=O)c2ccc(N)cc2)n1	n	n	n	n	n
O=c1oc2c(CN3CCOCC3)c(O)c(Cl)cc2c2c1CCC2	157.8	n	n	n	n
O=C(Oc1ccc(=O)n(-c2ccccc2)n1)c1ccc(Cl)cc1	n	n	n	n	n
C/C(=N\Nc1ccc(C(=O)c2c(C)cc3ccccn23)cc1[N+](=O)[O-])c1ccc(O)cc1	n	n	x	n	n
COc1cccc(-c2cc(C(=O)Nc3cnn(Cc4ccccc4C)c3)no2)c1	n	70	n	n	n
CCCn1c(N)c(N(CCOC)C(=O)/C=C/c2ccc(C(=O)OC)cc2)c(=O)[nH]c1=O	n	n	n	n	n
CCOC(=O)C1(Cc2cccc(OC)c2)CCN(Cc2cc(OC)ccc2OC)CC1	n	n	n	80.2	n
CCN1C=C(C(=O)OC)C(c2cccc(OC)c2OC)C(C(=O)OC)=C1	84.7	x	n	n	n
Cc1ccc(-c2nnc(-c3ccc4c(c3)OCO4)o2)cc1	n	130.6	n	n	n
OC(COCC1COc2ccccc2O1)CN1CCN(c2ccccc2F)CC1 (configuration not stated)	n	n	n	89	n
COc1ccc([N+](=O)[O-])cc1NC(=O)c1cccs1	n	n	n	n	n
O=C1c2ccccc2C(=O)N1CCCOCc1c[nH]c(=O)[nH]c1=O	n	n	n	n	n
CCOC(=O)c1oc2cccc(O)c2c1C	n	n	n	x	x
Clc1ccccc1Cc1noc(CN2CCSCC2)n1	n	n	x	n	n
CCOC(=O)c1c(C)n(C)c2ccc(OC(=O)c3ccc(N4C(=O)CCC4=O)cc3)cc12	n	n	n	n	n
CCOC(=O)C1(Cc2cccc(OC)c2)CCCN(Cc2c(C)nn(C(C)C)c2C)C1 (configuration not stated)	n	n	x	n	97.1
Cc1ccc(NC(=O)CCC(=O)N/N=C/c2cccs2)cc1C	n	n	n	n	n
Cn1c(C(O)C(O)c2ccccc2)nc2ccccc21 (configuration not stated)	n	n	n	n	n
CCCCCCc1cc2cc(S(=O)(=O)c3ccc(F)c(Cl)c3)c(=O)oc2cc1O	55.3	n	n	n	n
SMILES	Hck Nef HTS	p47phox inh	Diaph act CS	14-3-3 Bad inh	eIF4E-4G inh
COc1cc(/C=N/NC(=O)CC23CC4CC(CC(C4)C2)C3)cc(Br)c1OCC(=O)N(C)C	n	n	n	n	n
Cc1nc(NC(=O)c2cccc(-c3cc4ccccc4oc3=O)c2)ccc1Br	n	41	n	n	n
Cc1ccc(CSc2nccc(-c3c(C)nc4ccccn34)n2)cc1	n	n	x	n	n
CCOC(=O)C1CCCN(/C=C2\SC(=S)N(CC)C2=O)C1 (configuration not stated)	n	n	x	n	n
CCn1c(=N)c(C(N)=O)cc2c(=O)n3cccc(C)c3nc21	+	x	x	x	x
Cc1cccc(NC(=O)c2cc3c(s2)-c2c(C)cccc2OC3)n1	87.0	n	x	n	n
CCCc1cc(NCC2CCCO2)n2c(nc3ccccc32)c1C#N (configuration not stated)	121.5	n	n	n	n
